According to PMC6415968 (Organic letters, 2018):
Converted amounts (≈) assume the structure as drawn. “And” between values parts separate entries of the source, which are not always exact repeats. Equal entries are not always repeated. “Also recorded” adds a separate entry of the source.

Columns and labels:
CLK2 = CLK2 (Homo sapiens, UniProt P49760); experiment: Kd determination CLK2; format: binding
[1] = system: MDA-MB-231 human breast cancer cells; experiment: growth inhibition assay, MDA-MB-231; format: cell-based
Procedure, shortened: (§1)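 Simple growth-inhibition assay in two human cancer lines, MDA-MB-231 (breast) and AsPC-1 (pancreatic), run without a particular target in mind. Cells exposed to a range of test compound concentrations, highest 40 μM. GI50 (μM) read.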

[2] = system: AsPC-1 human tumor cell line (pancreatic cancer); experiment: growth inhibition assay, AsPC-1; format: cell-based; conditions: ASPC1
Procedure, shortened: as §1

CLK1,2,4 = experiment: established model for inhibition of CLK1,2,4 in cells; format: cell-based
CLK1 = CLK1 (Homo sapiens, UniProt P49759); experiment: Kd determination CLK1; format: binding
[3] = system: 12 human primary cell-based systems; experiment: BioMAP Diversity PLUS panel; conditions: comparison with reference database of >4,000 agents
cells (mitosis) = experiment: mitotic arrest in cells; format: cell-based
panel of 468 kinases = experiment: KINOMEscan panel of 468 kinases; format: binding; conditions: kinases bound divided by distinct kinases tested
ERα [4] = target: T1, ERα (Homo sapiens, UniProt P03372); experiment: estrogen receptor α agonist assay; format: cell-based; conditions: estrogen receptor agonism
T1 sequence (P03372 1-595): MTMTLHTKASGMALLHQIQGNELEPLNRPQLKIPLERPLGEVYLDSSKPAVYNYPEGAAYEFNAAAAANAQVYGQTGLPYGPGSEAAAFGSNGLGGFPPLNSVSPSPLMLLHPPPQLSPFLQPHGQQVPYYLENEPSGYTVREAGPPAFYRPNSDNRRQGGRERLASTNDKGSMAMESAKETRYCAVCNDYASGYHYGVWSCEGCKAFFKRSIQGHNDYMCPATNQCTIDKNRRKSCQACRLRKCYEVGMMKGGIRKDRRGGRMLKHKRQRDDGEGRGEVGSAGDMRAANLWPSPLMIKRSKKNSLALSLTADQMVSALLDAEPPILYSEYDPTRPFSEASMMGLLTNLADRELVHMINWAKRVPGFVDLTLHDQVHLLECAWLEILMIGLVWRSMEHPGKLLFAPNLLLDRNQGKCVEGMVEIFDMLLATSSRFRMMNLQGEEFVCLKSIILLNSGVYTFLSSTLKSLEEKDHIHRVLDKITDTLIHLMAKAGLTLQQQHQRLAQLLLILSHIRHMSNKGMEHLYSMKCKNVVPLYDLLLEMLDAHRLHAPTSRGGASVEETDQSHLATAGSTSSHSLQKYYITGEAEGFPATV

DYRK1A = DYRK1A (Homo sapiens, UniProt Q13627); experiment: Kd determination DYRK1A; format: binding
ERα [5] = target: T1, ERα; experiment: estrogen receptor α antagonist assay; format: cell-based; conditions: concentrations up to 10 μM
cdc-2-like kinase CLK4 = cdc-2-like kinase CLK4 (Homo sapiens, UniProt Q9HAZ1); experiment: Kd determination CLK4; format: binding
ERβ [6] = target: T2, ERβ (Homo sapiens, UniProt Q92731); experiment: estrogen receptor β agonist assay; format: cell-based
ERβ [7] = target: T2, ERβ; experiment: estrogen receptor β antagonist assay; format: cell-based; conditions: concentrations up to 10 μM
ERβ [8] = target: T2, ERβ; conditions: ref HsiehRW; RajanSS; SharmaSK; GreeneGL Steroids, 2008, 73, 59–68; cited from earlier work

T2 sequence (Q92731 whole entry): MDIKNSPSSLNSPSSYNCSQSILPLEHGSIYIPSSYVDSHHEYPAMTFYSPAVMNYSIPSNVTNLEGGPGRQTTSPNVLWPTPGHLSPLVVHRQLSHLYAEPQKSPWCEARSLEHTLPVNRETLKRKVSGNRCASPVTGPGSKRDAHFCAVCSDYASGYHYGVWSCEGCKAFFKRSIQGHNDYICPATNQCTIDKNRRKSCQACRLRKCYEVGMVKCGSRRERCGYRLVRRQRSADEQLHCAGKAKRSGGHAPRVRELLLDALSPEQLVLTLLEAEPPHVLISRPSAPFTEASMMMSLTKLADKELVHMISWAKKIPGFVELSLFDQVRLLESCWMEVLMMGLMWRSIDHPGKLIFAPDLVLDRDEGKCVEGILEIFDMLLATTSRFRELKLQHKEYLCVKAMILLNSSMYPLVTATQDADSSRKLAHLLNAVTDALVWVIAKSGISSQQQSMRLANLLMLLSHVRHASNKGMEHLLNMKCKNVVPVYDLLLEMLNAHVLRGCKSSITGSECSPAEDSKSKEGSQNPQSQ
Chain of CLK1 (P49759 whole entry): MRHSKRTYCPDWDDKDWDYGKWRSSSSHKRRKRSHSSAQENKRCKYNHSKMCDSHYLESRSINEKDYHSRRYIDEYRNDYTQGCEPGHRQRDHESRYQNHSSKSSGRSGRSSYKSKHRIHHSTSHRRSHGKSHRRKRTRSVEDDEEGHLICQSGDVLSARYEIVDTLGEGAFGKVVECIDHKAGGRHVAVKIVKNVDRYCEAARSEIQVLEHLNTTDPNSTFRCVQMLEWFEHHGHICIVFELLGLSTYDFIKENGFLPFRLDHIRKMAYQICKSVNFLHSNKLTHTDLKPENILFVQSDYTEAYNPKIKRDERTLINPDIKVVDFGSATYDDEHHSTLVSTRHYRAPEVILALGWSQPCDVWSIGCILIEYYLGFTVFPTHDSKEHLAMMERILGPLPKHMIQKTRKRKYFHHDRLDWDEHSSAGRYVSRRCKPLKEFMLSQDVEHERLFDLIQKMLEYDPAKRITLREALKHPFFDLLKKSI
Chain of cdc-2-like kinase CLK4 (Q9HAZ1 whole entry): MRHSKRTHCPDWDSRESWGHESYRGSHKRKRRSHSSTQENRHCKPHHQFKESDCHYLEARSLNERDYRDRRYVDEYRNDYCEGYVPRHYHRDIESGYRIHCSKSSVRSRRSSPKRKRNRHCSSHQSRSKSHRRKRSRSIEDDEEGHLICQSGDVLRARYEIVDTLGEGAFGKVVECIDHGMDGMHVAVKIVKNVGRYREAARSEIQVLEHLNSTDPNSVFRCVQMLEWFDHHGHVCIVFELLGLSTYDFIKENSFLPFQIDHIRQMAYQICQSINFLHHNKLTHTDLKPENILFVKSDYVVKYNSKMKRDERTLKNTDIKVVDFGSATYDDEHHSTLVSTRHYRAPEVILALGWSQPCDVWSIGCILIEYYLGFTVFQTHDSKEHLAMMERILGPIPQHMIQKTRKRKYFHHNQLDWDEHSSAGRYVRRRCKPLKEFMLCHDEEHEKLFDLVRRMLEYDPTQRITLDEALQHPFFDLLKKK
Chain of CLK2 (P49760 whole entry): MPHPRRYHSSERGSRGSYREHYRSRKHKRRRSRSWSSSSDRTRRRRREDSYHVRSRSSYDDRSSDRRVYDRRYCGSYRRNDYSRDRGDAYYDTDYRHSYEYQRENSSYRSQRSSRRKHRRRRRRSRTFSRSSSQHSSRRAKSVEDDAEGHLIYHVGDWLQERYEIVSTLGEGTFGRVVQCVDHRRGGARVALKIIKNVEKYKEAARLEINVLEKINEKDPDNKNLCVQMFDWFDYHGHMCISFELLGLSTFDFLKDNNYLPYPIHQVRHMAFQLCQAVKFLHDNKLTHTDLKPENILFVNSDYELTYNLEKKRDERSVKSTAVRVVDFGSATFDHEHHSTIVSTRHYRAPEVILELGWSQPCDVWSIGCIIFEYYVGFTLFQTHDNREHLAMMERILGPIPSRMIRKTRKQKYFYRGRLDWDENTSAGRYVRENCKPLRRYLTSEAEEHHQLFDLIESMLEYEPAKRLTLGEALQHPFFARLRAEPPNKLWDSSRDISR

Row | Structure (SMILES) | Kd (CLK2) [µM] | GI50 [1] [µg/mL] | GI50 [2] | CLK inhibitory activity in cells (CLK1,2,4) | Kd (CLK1) [µM] | BioMAP phenotypic profile similarity to reference agents [3] | mitotic arrest (cells (mitosis)) | S-score(35) (panel of 468 kinases) | agonist potency order ERβ vs ERα (ERα [4]) | Kd (DYRK1A) [µM] | antagonist activity at ERα (ERα [5]) | Kd (cdc-2-like kinase CLK4) [µM] | EC50 (ERβ [6]) [µM] | shift in selectivity favoring agonism of ERβ over ERα in comparison to 17-β-estradiol (ERβ [6]; ERβ vs ERα, relative to 17-β-estradiol) [fold] | antagonist activity at ERβ (ERβ [7]) | shift in selectivity for agonism of ER-β (ERβ [8])
1 | C[C@]12CCc3c(ccc4ccc(O)cc34)[C@@H]1C[C@@H](O)C2 [VII, estra-1,3,5(10),6,8-pentaene-2,16α-diol] | 2 | ~0.2 (≈ 0.745 µM) | ~0.5 µg/mL and 2 µM | no evidence of CLK inhibitory activity in cells | 1.4 | favorable comparison to both 17-β estradiol (a dual ERα and ERβ agonist) as well as 2-methoxyestradiol; also recorded: correlation with several microtubule targeting agents (combretastatin A4, 2-methoxyestradiol and paclitaxel); also recorded: related to the clinically relevant microtubule-targeting agent paclitaxel; also recorded: phenotypically related to paclitaxel | arrests cells in mitosis; also recorded: induces mitotic arrest in cells | 0.03 | potency for ERβ > ERα | 2 | not showing activity as an antagonist | 0.35 | 0.021 | ~4 | not showing activity as an antagonist | 
2 | C[C@]12CCc3c(ccc4cc(O)ccc34)[C@@H]1CC[C@@H]2O [17-β-dihydroequilenin] |  |  |  |  |  |  |  |  |  |  |  |  |  |  |  | related shift in selectivity for agonism of ER-β
